The structures appear in SMILES notation.

Data set [1] deals with Trypanosoma brucei. As to the kind of experiment: Antitrypanosomal activity against Trypanosoma brucei bloodstream form assessed as parasite growth inhibition at 10 uM after 72 hrs by resazurin dye-based assay relative to control. The format is functional. Particulars: read-out: GI; call rule not given here. An outline of the steps: (§1)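 T. brucei bloodstream forms were screened first. Compounds giving over 70% parasite growth inhibition then went to a full dose–response curve to derive EC50. Pentamidine was the reference.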

Data set [2] is described as follows: Selectivity index, ratio of CC50 for cytotoxicity against human THP1 cells to EC50 for antitrypanosomal activity against Trypanosoma brucei bloodstream form. Particulars: read-out: Ratio CC50/EC50. The format is toxicity, cell-based.
A further data set relates to 786-0. The data set is described as follows: Mitochondrial toxicity in human 786-O cells at 10 uM after 6 hrs by MitoTracker Red chloromethyl-X-rosamine based assay. The format is cell-based. The following applies: 786-0, 6 h.
Data set [3] has as its target Voltage-gated inwardly rectifying potassium channel KCNH2 (Homo sapiens, UniProt Q12809). As to the kind of experiment: Inhibition of human ERG at 10 uM after 2 hrs by fluorescence polarization assay. The procedure, abridged:
(§2)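 Single-concentration screen at 10 μM within an early in vitro ADME-tox panel, covering cytotoxicity in A549 cells and hERG inhibition.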
(Fluorescence polarisation rises when a labelled molecule tumbles more slowly, as on binding a larger partner.)

The nature of data set [4]: Cytotoxicity against human THP1 cells by MTT assay. The format is cell-based, THP-1.
Data set [5] deals with Trypanosoma brucei. As to the kind of experiment: Antitrypanosomal activity against Trypanosoma brucei bloodstream form after 72 hrs by resazurin dye-based assay relative to control. The format is functional, organism-based. An outline of the steps:
as §1
On the technique in general: Resazurin is reduced to fluorescent resorufin, in cell work by metabolically active cells.

A short description of data set [6]: Cytotoxicity against human A549 cells assessed as cell growth at 10 uM after 48 hrs by cell-titer-Glo assay relative to control. The format is cell-based. Particulars: read-out: Activity. The procedure, abridged:
as §2

Chain of Voltage-gated inwardly rectifying potassium channel KCNH2 (Q12809 whole entry): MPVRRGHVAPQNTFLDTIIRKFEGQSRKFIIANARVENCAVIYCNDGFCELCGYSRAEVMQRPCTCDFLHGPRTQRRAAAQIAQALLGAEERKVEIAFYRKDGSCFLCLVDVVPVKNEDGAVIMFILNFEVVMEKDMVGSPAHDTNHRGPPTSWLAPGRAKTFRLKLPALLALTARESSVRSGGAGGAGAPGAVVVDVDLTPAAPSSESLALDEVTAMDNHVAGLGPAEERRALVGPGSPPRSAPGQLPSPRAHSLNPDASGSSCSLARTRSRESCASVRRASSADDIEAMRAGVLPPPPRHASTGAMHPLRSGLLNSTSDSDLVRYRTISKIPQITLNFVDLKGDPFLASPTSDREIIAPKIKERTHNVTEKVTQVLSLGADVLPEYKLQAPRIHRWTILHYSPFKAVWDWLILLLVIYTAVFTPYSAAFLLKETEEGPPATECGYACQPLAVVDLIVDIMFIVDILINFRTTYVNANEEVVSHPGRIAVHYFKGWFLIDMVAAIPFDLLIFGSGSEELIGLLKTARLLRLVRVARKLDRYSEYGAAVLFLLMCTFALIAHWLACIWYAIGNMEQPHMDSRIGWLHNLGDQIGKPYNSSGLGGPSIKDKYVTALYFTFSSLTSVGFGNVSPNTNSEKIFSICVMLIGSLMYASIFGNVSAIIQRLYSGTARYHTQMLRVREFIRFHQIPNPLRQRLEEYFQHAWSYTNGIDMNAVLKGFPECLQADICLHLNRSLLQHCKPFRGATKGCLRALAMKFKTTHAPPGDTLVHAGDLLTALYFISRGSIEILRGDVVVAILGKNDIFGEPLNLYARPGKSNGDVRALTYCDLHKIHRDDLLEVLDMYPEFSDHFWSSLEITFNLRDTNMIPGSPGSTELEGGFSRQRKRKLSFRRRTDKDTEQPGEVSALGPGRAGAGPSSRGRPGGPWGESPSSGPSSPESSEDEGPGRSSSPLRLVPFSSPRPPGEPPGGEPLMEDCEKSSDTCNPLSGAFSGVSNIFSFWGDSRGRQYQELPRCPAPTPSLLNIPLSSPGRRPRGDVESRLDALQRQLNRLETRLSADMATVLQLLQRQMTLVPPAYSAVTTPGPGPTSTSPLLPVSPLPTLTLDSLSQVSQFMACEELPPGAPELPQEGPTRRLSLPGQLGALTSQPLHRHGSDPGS

The CC50 is the concentration giving 50% cytotoxicity. A low value points to greater toxicity to the cells. Usually EC50 stands for the concentration needed to bring the measured effect to its halfway point. Higher therefore signals a less potent agent. In the case of `O=c1c(O)c(-c2ccc3c(c2)OCO3)oc2ccccc12`, the inhibition of growth at 10 µM in the data set with Trypanosoma brucei [1] was found to be 100%. Also, the selectivity ratio in data set [2] is 4. Besides, the Activity result in the data set on 786-0 was “Non-Toxic”. In addition, the “inhibition (INH)” value in data set [3] was “Not Active”. In data set [4], this compound returned a CC50 of 12.5 to 25 µM. The compound further came in with a half-maximal effective concentration (EC50) in the data set on Trypanosoma brucei [5] of 2.9 µM.

For `O=c1c(O)c(-c2ccc3c(c2)OCO3)oc2ccc(F)cc12`, in the data set with Trypanosoma brucei [1], the inhibition of growth at 10 µM was determined as 7%. Moreover, the Activity entry with 786-0 was “Non-Toxic”. In data set [3], the “inhibition (INH)” value was “Not Active”. In data set [4], this compound gave a CC50 of 12.5 to 25 µM.

As for `COc1ccc2c(=O)c(OC(=O)C(C)(C)C)c(-c3ccc4c(c3)OCO4)oc2c1`, in the data set with Trypanosoma brucei [1], the inhibition of growth at 10 µM worked out at 100%. In data set [2], the selectivity ratio is > 92. In addition, in the data set on 786-0, the Activity result is listed as “Non-Toxic”. Besides, the “inhibition (INH)” value in data set [3] is “Not Active”. Also, the CC50 in data set [4] was > 100 µM. In the data set on Trypanosoma brucei [5], this compound gave an EC50 of 1.1 µM.

With `COc1ccc2c(=O)c(OC(=O)C(C)C)c(-c3ccc4c(c3)OCO4)oc2c1`, the inhibition of growth at 10 µM in the data set on Trypanosoma brucei [1] came out at 98%. Further, the selectivity ratio in data set [2] came to 24. In addition, the viability at 48 h, 10 µM in data set [6] was < 0%. Further, the Activity result in the data set on 786-0 was “Non-Toxic”. Moreover, in data set [3], the “inhibition (INH)” value is on record as “Not Active”. The CC50 in data set [4] is < 12.5 µM. In the data set on Trypanosoma brucei [5], the response was half-maximal at 0.5 µM (EC50).

For the compound `COc1ccc2c(=O)c(O)c(-c3ccc4c(c3)CCO4)oc2c1`, the inhibition of growth at 10 µM in the data set on Trypanosoma brucei [1] turned out to be 100%. The selectivity ratio in data set [2] was determined as 8. In the data set with 786-0, the Activity entry is “Non-Toxic”. The “inhibition (INH)” value in data set [3] is on record as “Not Active”. For the same compound, the CC50 in data set [4] was 25 to 50 µM. Further, in the data set on Trypanosoma brucei [5], it took 3.1 µM to reach a half-maximal effect (EC50).

For the compound `Cc1ccc2c(=O)c(O)c(-c3ccc4c(c3)OCO4)oc2c1`, the inhibition of growth at 10 µM with Trypanosoma brucei [1] was found to be 99%. Besides, the selectivity ratio in data set [2] was 31. Further, in the data set with 786-0, the Activity entry was “Non-Toxic”. The “inhibition (INH)” value in data set [3] was “Not Active”. This compound displayed a CC50 in data set [4] of 12.5 to 25 µM. This compound also gave an EC50 with Trypanosoma brucei [5] of 0.4 µM.

`CCOc1c(-c2ccc3c(c2)OCO3)oc2cc(OC)ccc2c1=O`: the inhibition of growth at 10 µM in the data set with Trypanosoma brucei [1] is 18%. Besides, the Activity result with 786-0 is “Non-Toxic”. Also, in data set [3], the “inhibition (INH)” value is reported as “Not Active”. Moreover, the CC50 in data set [4] was in the range of 50 to 100 µM. Further, the EC50 with Trypanosoma brucei [5] was > 10 µM.

In the case of `COc1ccc2c(=O)c(OC(C)=O)c(-c3ccc4c(c3)OCO4)oc2c1`, the inhibition of growth at 10 µM with Trypanosoma brucei [1] worked out at 100%. In addition, in data set [2], the selectivity ratio is 46. In addition, the Activity entry in the data set on 786-0 is listed as “Non-Toxic”. Besides, in data set [3], the “inhibition (INH)” value is listed as “Not Active”. Further, in data set [4], the CC50 was < 12.5 µM. Moreover, the EC50 in the data set with Trypanosoma brucei [5] turned out to be 0.3 µM.

For `COc1ccc2c(=O)c(OC(=O)N(C)C)c(-c3ccc4c(c3)OCO4)oc2c1`, in the data set with Trypanosoma brucei [1], the inhibition of growth at 10 µM was 25%. Also, the Activity result in the data set with 786-0 is “Non-Toxic”. In addition, the “inhibition (INH)” value in data set [3] is “Not Active”. The CC50 in data set [4] is > 100 µM. Further, the EC50 in the data set with Trypanosoma brucei [5] is > 10 µM.

Regarding `O=c1c(O)c(-c2ccc3c(c2)OCO3)oc2ccc(Br)cc12`, the inhibition of growth at 10 µM in the data set with Trypanosoma brucei [1] was found to be 38%. The Activity result in the data set on 786-0 is on record as “Non-Toxic”. In addition, the “inhibition (INH)” value in data set [3] is listed as “Not Active”. Further, in data set [4], the CC50 was 12.5 to 25 µM.

With `O=c1c(O)c(-c2ccc3c(c2)OCO3)oc2cc(Cl)ccc12`, the inhibition of growth at 10 µM in the data set on Trypanosoma brucei [1] turned out to be 83%. For the same compound, in data set [2], the selectivity ratio amounted to 3. Further, the viability at 48 h, 10 µM in data set [6] was < 0%. Besides, in the data set with 786-0, the Activity result is “Non-Toxic”. For the same compound, the “inhibition (INH)” value in data set [3] is recorded as “Not Active”. Moreover, the CC50 in data set [4] was < 12.5 µM. In addition, a half-maximal response in the data set on Trypanosoma brucei [5] (EC50) required 3.8 µM.

On to `CCCCC(=O)Oc1c(-c2ccc3c(c2)OCO3)oc2cc(OC)ccc2c1=O`, for which the inhibition of growth at 10 µM in the data set with Trypanosoma brucei [1] came to 100%. In addition, the selectivity ratio in data set [2] was found to be 22. Besides, the Activity result with 786-0 is “Non-Toxic”. Moreover, the “inhibition (INH)” value in data set [3] was “Not Active”. The CC50 in data set [4] was < 12.5 µM. Also, the EC50 with Trypanosoma brucei [5] was 0.6 µM.

`O=c1c(O)c(-c2ccc3c(c2)OCO3)oc2cc(F)ccc12`: the inhibition of growth at 10 µM with Trypanosoma brucei [1] was determined as 98%. Further, the selectivity ratio in data set [2] is 8. Also, the Activity result in the data set with 786-0 is “Non-Toxic”. In data set [3], the “inhibition (INH)” value is “Not Active”. The CC50 in data set [4] was < 12.5 µM. A half-maximal effect with Trypanosoma brucei [5] (EC50) was put at 2.4 µM.

In the case of `CCCOc1c(-c2ccc3c(c2)OCO3)oc2cc(OC)ccc2c1=O`, the inhibition of growth at 10 µM in the data set with Trypanosoma brucei [1] was determined as 20%. The Activity entry in the data set with 786-0 is “Non-Toxic”. Further, in data set [3], the “inhibition (INH)” value was “Not Active”. Moreover, the CC50 in data set [4] was in the range of 12.5 to 25 µM. Moreover, the 50% effective concentration (EC50) in the data set on Trypanosoma brucei [5] is > 10 µM.

As for `COc1ccc2oc(-c3ccc4c(c3)OCO4)c(O)c(=O)c2c1`, the inhibition of growth at 10 µM in the data set on Trypanosoma brucei [1] amounted to 19%. The Activity entry in the data set on 786-0 is “Non-Toxic”. The “inhibition (INH)” value in data set [3] is listed as “Not Active”. Besides, in data set [4], the CC50 is < 12.5 µM.

For the compound `COc1ccc2c(=O)c(O)c(-c3ccc4c(c3)OC(F)(F)O4)oc2c1`, in the data set with Trypanosoma brucei [1], the inhibition of growth at 10 µM is 47%. For the same compound, the Activity entry in the data set on 786-0 is recorded as “Non-Toxic”. Also, the “inhibition (INH)” value in data set [3] is recorded as “Not Active”. Besides, in data set [4], the CC50 is > 100 µM. In addition, the EC50 with Trypanosoma brucei [5] is > 10 µM.

With `O=c1c(O)c(-c2ccc3c(c2)OCO3)oc2ccc(Cl)cc12`, the inhibition of growth at 10 µM in the data set on Trypanosoma brucei [1] is 13%. In addition, the Activity entry in the data set with 786-0 is “Non-Toxic”. Also, in data set [3], the “inhibition (INH)” value was “Not Active”. The 50% cytotoxic concentration (CC50) in data set [4] was < 12.5 µM.

As to `COc1ccc2c(=O)c(O)c(-c3ccc4c(c3)OCCO4)oc2c1`, in the data set on Trypanosoma brucei [1], the inhibition of growth at 10 µM came to 71%. In addition, the Activity result with 786-0 is listed as “Non-Toxic”. For the same compound, in data set [3], the “inhibition (INH)” value is given as “Not Active”. In data set [4], this compound displayed a CC50 of 50 to 100 µM. In addition, in the data set with Trypanosoma brucei [5], the EC50 is > 10 µM.

For `Cc1ccc2oc(-c3ccc4c(c3)OCO4)c(O)c(=O)c2c1`, the inhibition of growth at 10 µM in the data set on Trypanosoma brucei [1] came to 99%. Also, in data set [2], the selectivity ratio stood at 3. Further, the Activity entry in the data set on 786-0 was “Non-Toxic”. Besides, in data set [3], the “inhibition (INH)” value is listed as “Not Active”. The 50% cytotoxic concentration (CC50) in data set [4] was < 12.5 µM. In addition, the EC50 in the data set with Trypanosoma brucei [5] stood at 4.1 µM.

In the case of `COc1ccc2c(=O)c(OC(=O)C3CCCCC3)c(-c3ccc4c(c3)OCO4)oc2c1`, the inhibition of growth at 10 µM in the data set with Trypanosoma brucei [1] was 98%. Also, in data set [2], the selectivity ratio amounted to 25. Moreover, in the data set with 786-0, the Activity entry was “Non-Toxic”. In addition, in data set [3], the “inhibition (INH)” value is “Not Active”. This compound also had a CC50 in data set [4] of 12.5 to 25 µM. This compound also registered an EC50 in the data set on Trypanosoma brucei [5] of 0.5 µM.

As usually defined, the IC50 is the concentration needed to halve the response being measured. Turning to `N=C(N)c1ccc(OCCCCCOc2ccc(C(=N)N)cc2)cc1` [PENTAMIDINE], in the data set on Trypanosoma brucei [5], the IC50 turned out to be 0.00155 µM.

(Values after ChEMBL document CHEMBL4433215, “SAR Studies and Biological Characterization of a Chromen-4-one Derivative as an Anti-Trypanosoma brucei Agent” (ACS Med Chem Lett, 2019).)
